Measurements taken from ChEMBL document CHEMBL4715770, “Inhibition of Low Molecular Weight Protein Tyrosine Phosphatase by an Induced-Fit Mechanism” (J Med Chem, 2016).
Activity calls are given as the source filed them. No cut-off for these calls is given here.

Assays:
[1] = molecular target: T1, Low molecular weight phosphotyrosine protein phosphatase (Homo sapiens, UniProt P24666); assay: Inhibition of His-tagged LMW-PTP isoform A (unknown origin) expressed in Escherichia coli BL21 cells using para-nitrophenyl phosphate as substrate incubated for 5 to 10 mins by microplate reader based spectrophotometric analysis
T1 sequence (P24666 whole entry): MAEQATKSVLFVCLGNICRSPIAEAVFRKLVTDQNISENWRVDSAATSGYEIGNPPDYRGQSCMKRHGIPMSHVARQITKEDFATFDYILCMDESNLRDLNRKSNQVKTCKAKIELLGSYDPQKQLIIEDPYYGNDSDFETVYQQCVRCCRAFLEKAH

[2] = Inhibition of His-tagged PTP-H1 (unknown origin) expressed in Escherichia coli BL21 cells using para-nitrophenyl phosphate as substrate incubated for 5 to 10 mins by microplate reader based spectrophotometric analysis; parameters: species or system Homo sapiens
In short: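 Enzyme at 5-20 nM was added to substrate plus a range of inhibitor concentrations and run 5-10 min at room temperature. Quenched with 5N NaOH and p-nitrophenol read at 405 nm (ε 18,000 M-1cm-1), with a no-enzyme background correction. IC50 from curve fitting.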

[3] = molecular target: T2, Dual specificity protein phosphatase 23 (Homo sapiens, UniProt Q9BVJ7); assay: Inhibition of His-tagged VHZ (unknown origin) expressed in Escherichia coli BL21 cells using para-nitrophenyl phosphate as substrate incubated for 5 to 10 mins by microplate reader based spectrophotometric analysis
T2 sequence (Q9BVJ7 whole entry): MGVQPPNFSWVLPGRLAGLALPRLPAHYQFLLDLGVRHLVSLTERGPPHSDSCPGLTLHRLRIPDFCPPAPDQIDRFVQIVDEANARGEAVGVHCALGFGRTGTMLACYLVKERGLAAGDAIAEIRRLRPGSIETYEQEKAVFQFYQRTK

[4] = molecular target: T1, Low molecular weight phosphotyrosine protein phosphatase; assay: Competitive inhibition of His-tagged LMW-PTP isoform A (unknown origin) expressed in Escherichia coli BL21 cells using para-nitrophenyl phosphate as substrate by Lineweaver-Burk plot analysis
In short: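 Recombinant enzyme Ni-NTA purified (Tris pH 7.8, 500 mM NaCl, 250 mM imidazole elution), then Sephadex G75. pNPP hydrolysis in 50 mM 3,3-dimethylglutarate, pH 7.0, 25 °C. Enzyme added last to mixes of varied pNPP and inhibitor concentrations, 5-10 min, NaOH quench. p-nitrophenol read at 405 nm (ε 18,000 M-1cm-1), no-enzyme blank subtracted. Ki fitted by enzyme-kinetics regression.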

[5] = molecular target: T1, Low molecular weight phosphotyrosine protein phosphatase; assay: Competitive inhibition of LMW-PTP isoform B (unknown origin) using para-nitrophenyl phosphate as substrate by Lineweaver-Burk plot analysis
In short: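 Recombinant His-tagged LMW-PTP from E. coli, Ni-NTA then Sephadex G75 purified. pNPP hydrolysis in 50 mM 3,3-dimethylglutarate buffer, pH 7.0, 25 °C. Reaction started by adding enzyme to mixes of varied pNPP and varied inhibitor concentrations, run 5-10 min, quenched with 5N NaOH. p-Nitrophenol read at 405 nm, blank without enzyme subtracted. Ki from enzyme-kinetics fitting.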

[6] = molecular target: T3, RNA polymerase II subunit A C-terminal domain phosphatase SSU72 (Homo sapiens, UniProt Q9NP77); assay: Inhibition of His-tagged SSu72 (unknown origin) expressed in Escherichia coli BL21 cells using para-nitrophenyl phosphate as substrate incubated for 5 to 10 mins by microplate reader based spectrophotometric analysis
T3 sequence (Q9NP77 whole entry): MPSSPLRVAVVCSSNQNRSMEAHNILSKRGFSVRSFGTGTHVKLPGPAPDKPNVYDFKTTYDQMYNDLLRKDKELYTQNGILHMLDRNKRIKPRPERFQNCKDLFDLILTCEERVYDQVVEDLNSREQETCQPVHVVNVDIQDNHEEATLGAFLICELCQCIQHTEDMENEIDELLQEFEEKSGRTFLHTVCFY

[7] = molecular target: Low molecular weight phosphotyrosine protein phosphatase (Homo sapiens) (UniProt P24666); assay: Inhibition of LMW-PTP isoform A in human HepG2 cells assessed as increase in insulin-induced Akt phosphorylation at 16 uM pretreated for 2 hrs followed by insulin stimulation and measured after 30 mins by Western blot analysis; assay type: cell-based
In short: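 HepG2 cells in DMEM with 10% FBS at 37 °C and 5% CO2 were grown to 60-80% confluence and serum-starved overnight. They were given vehicle or compound for 2 h, then 50 nM insulin for 30 min. Lysates were run on 10% SDS-PAGE and immunoblotted for phospho-AKT and total AKT with ECL detection. Densitometric pAKT/AKT ratios were normalized to vehicle.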

[8] = molecular target: Tyrosine-protein phosphatase non-receptor type 13 (Homo sapiens, UniProt Q12923); assay: Inhibition of His-tagged FAP1 (unknown origin) expressed in Escherichia coli BL21 cells using para-nitrophenyl phosphate as substrate incubated for 5 to 10 mins by microplate reader based spectrophotometric analysis
Tyrosine-protein phosphatase non-receptor type 13, sequence (Q12923 whole entry): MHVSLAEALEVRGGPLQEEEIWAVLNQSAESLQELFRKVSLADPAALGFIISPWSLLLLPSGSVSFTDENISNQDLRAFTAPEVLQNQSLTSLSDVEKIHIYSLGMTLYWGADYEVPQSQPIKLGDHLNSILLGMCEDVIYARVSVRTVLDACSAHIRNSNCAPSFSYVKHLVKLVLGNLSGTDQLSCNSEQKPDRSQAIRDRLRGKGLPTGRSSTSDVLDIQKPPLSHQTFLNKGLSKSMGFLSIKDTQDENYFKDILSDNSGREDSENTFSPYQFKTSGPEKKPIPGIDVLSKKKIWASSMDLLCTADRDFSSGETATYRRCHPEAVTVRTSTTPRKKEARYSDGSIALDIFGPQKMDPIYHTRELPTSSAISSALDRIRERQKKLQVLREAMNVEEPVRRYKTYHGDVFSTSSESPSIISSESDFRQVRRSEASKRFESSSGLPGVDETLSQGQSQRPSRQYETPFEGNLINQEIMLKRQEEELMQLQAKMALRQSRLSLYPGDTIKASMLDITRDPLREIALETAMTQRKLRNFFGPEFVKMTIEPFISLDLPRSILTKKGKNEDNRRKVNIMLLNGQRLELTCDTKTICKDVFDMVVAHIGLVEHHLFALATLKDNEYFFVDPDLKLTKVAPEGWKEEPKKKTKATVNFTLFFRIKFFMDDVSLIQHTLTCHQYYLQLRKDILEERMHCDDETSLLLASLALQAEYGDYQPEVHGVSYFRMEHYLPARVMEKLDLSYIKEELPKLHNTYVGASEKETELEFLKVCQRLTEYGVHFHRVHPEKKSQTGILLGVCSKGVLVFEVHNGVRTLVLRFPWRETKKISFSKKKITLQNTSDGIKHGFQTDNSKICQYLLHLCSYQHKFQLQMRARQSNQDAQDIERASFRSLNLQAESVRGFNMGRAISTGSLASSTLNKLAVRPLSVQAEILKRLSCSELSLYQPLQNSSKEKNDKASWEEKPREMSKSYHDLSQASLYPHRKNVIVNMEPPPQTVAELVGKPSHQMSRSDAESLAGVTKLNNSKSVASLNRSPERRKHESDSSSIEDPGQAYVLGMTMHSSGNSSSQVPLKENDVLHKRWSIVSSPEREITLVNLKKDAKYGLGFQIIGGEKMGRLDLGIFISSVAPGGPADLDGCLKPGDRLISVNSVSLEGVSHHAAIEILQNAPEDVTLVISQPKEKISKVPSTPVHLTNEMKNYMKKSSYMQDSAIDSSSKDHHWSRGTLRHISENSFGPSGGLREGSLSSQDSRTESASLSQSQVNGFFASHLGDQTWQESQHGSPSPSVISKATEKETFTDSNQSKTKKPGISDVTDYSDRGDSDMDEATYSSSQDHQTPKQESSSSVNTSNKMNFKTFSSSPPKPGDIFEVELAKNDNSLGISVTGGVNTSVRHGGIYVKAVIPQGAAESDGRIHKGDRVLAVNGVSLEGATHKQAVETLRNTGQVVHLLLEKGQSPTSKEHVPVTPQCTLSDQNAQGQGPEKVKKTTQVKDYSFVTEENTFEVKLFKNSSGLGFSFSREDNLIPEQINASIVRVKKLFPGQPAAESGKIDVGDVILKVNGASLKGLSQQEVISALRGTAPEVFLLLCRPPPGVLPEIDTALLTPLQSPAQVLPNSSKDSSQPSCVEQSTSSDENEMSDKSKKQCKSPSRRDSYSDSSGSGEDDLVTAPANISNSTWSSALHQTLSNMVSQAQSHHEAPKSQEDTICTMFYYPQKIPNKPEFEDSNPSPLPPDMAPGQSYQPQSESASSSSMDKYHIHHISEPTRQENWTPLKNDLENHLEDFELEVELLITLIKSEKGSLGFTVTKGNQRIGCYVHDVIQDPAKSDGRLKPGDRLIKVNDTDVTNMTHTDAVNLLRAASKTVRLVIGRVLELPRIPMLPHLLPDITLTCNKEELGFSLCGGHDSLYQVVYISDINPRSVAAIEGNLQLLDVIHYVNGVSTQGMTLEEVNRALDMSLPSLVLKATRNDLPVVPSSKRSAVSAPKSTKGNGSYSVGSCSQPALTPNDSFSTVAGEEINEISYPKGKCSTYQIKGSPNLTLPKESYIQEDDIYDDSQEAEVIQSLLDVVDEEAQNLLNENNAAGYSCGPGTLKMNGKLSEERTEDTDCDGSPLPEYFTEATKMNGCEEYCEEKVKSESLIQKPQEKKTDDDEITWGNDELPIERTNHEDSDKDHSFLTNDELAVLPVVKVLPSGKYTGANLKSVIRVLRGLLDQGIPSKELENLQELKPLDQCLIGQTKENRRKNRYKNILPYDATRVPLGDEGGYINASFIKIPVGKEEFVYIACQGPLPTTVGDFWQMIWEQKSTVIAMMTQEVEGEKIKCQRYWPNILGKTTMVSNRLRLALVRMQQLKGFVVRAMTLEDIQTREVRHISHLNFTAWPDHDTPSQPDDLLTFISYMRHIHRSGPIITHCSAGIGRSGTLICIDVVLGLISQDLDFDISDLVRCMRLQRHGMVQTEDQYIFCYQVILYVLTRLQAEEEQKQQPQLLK

Row | IC50 [1] | Compound | further results
1 |  | O=C(Nc1ccc(N2CCOCC2)cc1)C(c1ccccc1)S(=O)(=O)O (stereo unspecified) | IC50 [2]: > 200 µM; IC50 [3]: > 200 µM
2 | > 200 µM | O=C(Nc1nc2ccccc2s1)C(c1ccccc1Cl)S(=O)(=O)O (stereo unspecified) | 
3 | > 200 µM | O=C(Nc1nc2ccccc2s1)C(c1ccccc1F)S(=O)(=O)O (stereo unspecified) | 
4 | > 200 µM | Cc1cccc(C(C(=O)Nc2nc3ccccc3s2)S(=O)(=O)O)c1 (stereo unspecified) | 
5 | > 200 µM | CCCNC(=O)C(c1ccccc1)S(=O)(=O)O (stereo unspecified) | 
6 |  | O=C(Nc1cnc2ccccc2c1)C(c1ccccc1)S(=O)(=O)O (stereo unspecified) | IC50 [2]: > 200 µM; IC50 [3]: > 200 µM
7 | > 200 µM | Cc1ccccc1C(C(=O)Nc1nc2ccccc2s1)S(=O)(=O)O (stereo unspecified) | 
8 |  | O=C(Nc1nc2ccccc2s1)C(c1ccccc1)S(=O)(=O)O (stereo unspecified) | Ki [4]: 3.2 µM; Ki [5]: 1.7 µM; IC50 [2]: > 200 µM; IC50 [6]: 69.9 µM
9 | > 200 µM | O=C(Nc1nc2ccccc2s1)C(c1cccc(C(F)(F)F)c1)S(=O)(=O)O (stereo unspecified) | 
10 |  | O=C(Nc1ccc2nc(C(F)(F)F)[nH]c2c1)C(c1ccccc1)S(=O)(=O)O (stereo unspecified) | IC50 [2]: > 200 µM; IC50 [8]: > 200 µM
11 | > 200 µM | N#Cc1cccc(C(C(=O)Nc2nc3ccccc3s2)S(=O)(=O)O)c1 (stereo unspecified) | 
12 | > 200 µM | O=C(Nc1nc2ccccc2s1)C(c1cccc([N+](=O)[O-])c1)S(=O)(=O)O (stereo unspecified) | 

Row | Compound | IC50 [1] | further results
13 | O=C(Nc1ccccc1)C(c1ccccc1)S(=O)(=O)O (stereo unspecified) | > 100 µM | 
14 | O=C(Nc1nccs1)C(c1ccccc1)S(=O)(=O)O (stereo unspecified) | 72 µM | 
15 | CCOC(=O)c1ccc2nc(NC(=O)C(c3ccccc3)S(=O)(=O)O)sc2c1 (stereo unspecified) | 3.1 µM | 
16 | O=C(Nc1nc2ccccc2s1)C(c1cccc(F)c1)S(=O)(=O)O (stereo unspecified) | 50 µM | 
17 | O=C(Nc1nc2ccccc2s1)C(c1ccc(Br)cc1)S(=O)(=O)O (stereo unspecified) | 106 µM | 
18 | Cc1ccc(C(C(=O)Nc2nc3ccccc3s2)S(=O)(=O)O)cc1 (stereo unspecified) | 91.4 µM | 
19 | O=C(Cc1ccccc1)Nc1nc2ccc([N+](=O)[O-])cc2s1 | > 100 µM | inhibition [7]: inactive
